Experimental data: ChEMBL document CHEMBL1156237, “Antiviral activity of benzimidazole derivatives. II. Antiviral activity of 2-phenylbenzimidazole derivatives” (Bioorg Med Chem, 2010)
The source made the active and inactive calls.

Experiments:
[1] = system: Bovine viral diarrhea virus 1; assay: Antiviral activity against Bovine viral diarrhea virus NADL infected in MDBK cells assessed as protection from virus-induced cytopathogenicity after 3 to 4 days by MTT method; assay type: functional, organism-based, Bovine viral diarrhea virus 1-NADL
How it was run: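 Cytopathogenicity protection assay. MDBK cells at 3 × 10^4/well, grown overnight to confluence. Infected with BVDV NADL at m.o.i. 0.01 in MEM-E with 0.5% inactivated FBS, 1 mM Na pyruvate and 1% kanamycin. Serial compound dilutions added after 1 h. After 3–4 days at 37 °C, viability read by MTT; EC50 is the concentration giving 50% protection.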

[2] = Selectivity index, ratio of CC50 for MDBK cells to EC50 for Bovine viral diarrhea virus NADL; assay type: toxicity, cell-based; conditions: cattle, read-out: Ratio CC50/EC50
[3] = system: Human immunodeficiency virus 1; assay: Antiviral activity against HIV1 3B infected in human MT4 cells assessed as protection from virus-induced cytopathogenicity after 4 days by MTT method; assay type: functional, organism-based
How it was run: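 MT-4 cells, 1 × 10^4/well in RPMI with or without serial compound dilutions, infected with HIV-1 IIIB, 100 CCID50 (m.o.i. 0.01). Protection from virus-induced cytopathogenicity read by MTT.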

[4] = (§1) Cytotoxicity against human MT4 cells after 96 hrs by MTT assay; assay type: cell-based; conditions: MT4 cells
How it was run: (§2)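 Exponentially growing MT-4 cells at 1 × 10^5 cells/mL in RPMI-1640 with 10% FCS, exposed to serial compound dilutions at 37 °C, 5% CO2. Viability by MTT after 96 h; CC50 is the concentration reducing viability of mock-infected cells by 50%.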

[5] = system: Vesicular stomatitis virus; assay: Antiviral activity against VSV Indiana lab infected in african green monkey Vero cells after 2 days by plaque reduction assay; assay type: functional, organism-based
Hepatitis C virus [6] = assay: Antiviral activity against HCV Con1 expressed in human HuH7 cells assessed as NS4A expression after 72 hrs by ELISA-based replicon assay; assay type: functional, organism-based, Hepacivirus hominis; conditions: isolate Con1, Huh-7, 72 h
How it was run: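 GS4.1 cells (Huh-7 carrying HCV Con1 subgenomic replicon) at 7.5 × 10^3/well. Ten twofold compound dilutions (top 75 µM), 0.5% DMSO, 72 h at 37 °C; replicon-free Huh-7 as negative control. NS4A measured by ELISA with anti-NS4A mAb A-236, peroxidase secondary and o-phenylenediamine, absorbance 492 nm. EC50 by four-parameter sigmoidal fit.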

Human alphaherpesvirus 1 = assay: Antiviral activity against HSV1 KOS infected in african green monkey Vero cells after 3 days by plaque reduction assay; assay type: functional, organism-based; conditions: Human alphaherpesvirus 1, KOS, 72 h
How it was run: (§3)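 Plaque reduction assay. Vero 76 cells at 2 × 10^5/well, grown overnight to confluence in D-MEM with 10% FBS. Infected 2 h with 50–100 PFU/well, unadsorbed virus removed. Overlay of D-MEM with 1% inactivated FBS and 0.75% methylcellulose, with or without serial compound dilutions. Incubated at 37 °C for 3 days (HSV-1 KOS, CVB-2 Ohio-1) or 5 days (RSV A2). Fixed and stained with crystal violet in 50% ethanol; plaques counted; EC50 by linear regression.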

[7] = Cytotoxicity against BHK cells after 48 to 96 hrs by MTT assay; assay type: cell-based, Mesocricetus auratus; conditions: hamster
How it was run: (§4)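 Cell seeding: MDBK at 6 × 10^5 cells/mL in MEM-E with 10% horse serum and 1 mM Na pyruvate; BHK at 1 × 10^6 cells/mL in MEM-E with 10% FBS. Serial compound dilutions, 37 °C, 5% CO2. Viability of mock-infected cells by MTT after 48–96 h; CC50 is the concentration reducing viability by 50%.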

Yellow fever virus = assay: Antiviral activity against Yellow fever virus 17D infected in BHK cells assessed as protection from virus-induced cytopathogenicity after 3 to 4 days by MTT method; assay type: functional, organism-based
[8] = Cytotoxicity against african green monkey Vero cells; assay type: cell-based; conditions: chlorocebus sabaeus
How it was run: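 Vero 76 monolayers exposed to serial compound dilutions, run in parallel on the same 24-well plates as the plaque-reduction assays. CC50 is the concentration reducing viability of mock-infected cells by 50%.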

[9] = Selectivity index, ratio of CC50 for human MT4 cells to EC50 for Bovine viral diarrhea virus NADL; assay type: toxicity, cell-based; conditions: read-out: Ratio CC50/EC50
[10] = Cytotoxicity against MDBK cells after 48 to 96 hrs by MTT assay; assay type: cell-based, Bos taurus; conditions: cattle; how it was run: as §4
Poliovirus 1 = assay: Antiviral activity against Polio virus type1 Sabin strain Chat infected in african green monkey Vero cells after 2 days by plaque reduction assay; assay type: functional, organism-based, Human poliovirus 1 strain Sabin; conditions: Enterovirus C, 48 h
[11] = Cytotoxicity against human HuH7 cells after 72 hrs; assay type: cell-based, Huh-7
How it was run: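 GS4.1 replicon cells treated as in the replicon assay (twofold dilutions up to 75 µM, 72 h). Viability by CellTiter 96 AQueous One Solution; CC50 from % cytotoxicity versus concentration.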

Coxsackievirus B2 = assay: Antiviral activity against Human coxsackievirus B2 Ohio-1 infected in african green monkey Vero cells after 3 days by plaque reduction assay; assay type: functional, organism-based, Coxsackievirus B2 (strain Ohio-1); how it was run: as §3
[12] = Inhibition of Bovine viral diarrhea virus NADL NS5B Cdelta24 RNA dependent RNA polymerase expressed in Escherichia coli after 30 mins by fluorescence assay; parameters: species or system Bovine viral diarrhea virus 1-NADL
How it was run: (§5)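 N-His-tagged NS5B from E. coli Rosetta2(DE3)pLysS (BVDV C-terminal Δ24; HCV1b Δ21), Ni-NTA purified, 500–600 ng per 20 µL reaction. Template 10 µg/mL poly(rC), primer 0.1 µg/mL oligo(rG)12, substrate 80 µM GTP; 20 mM Tris pH 7.0, 0.5 mM MnCl2 or 5 mM MgCl2, 5% DMSO. Enzyme pre-incubated with drug 30 min at room temperature.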

Hepatitis C virus [13] = assay: Inhibition of HCV 1b NS5B Cdelta21 RNA dependent RNA polymerase expressed in Escherichia coli after 30 mins by fluorescence assay; assay type: functional, Hepatitis C virus subtype 1b; conditions: 0.5 h; how it was run: as §5
[14] = system: Respiratory syncytial virus; assay: Antiviral activity against RSV A2 infected in african green monkey Vero cells after 5 days by plaque reduction assay; assay type: functional, organism-based; conditions: human respiratory syncytial virus, A2, Vero, 120 h; how it was run: as §3
[15] = Selectivity index, ratio of CC50 for african green monkey Vero cells to EC50 for Vaccinia virus Elstree-Lister; assay type: toxicity, cell-based; conditions: read-out: Ratio CC50/EC50
[16] = Selectivity index, ratio of CC50 for human MT4 cells to EC50 for Vaccinia virus Elstree-Lister; assay type: toxicity, cell-based; conditions: read-out: Ratio CC50/EC50
Vaccinia virus = assay: Antiviral activity against Vaccinia virus Elstree-Lister infected in african green monkey Vero cells after 3 days by plaque reduction assay; assay type: functional, organism-based; conditions: Orthopoxvirus vaccinia, 72 h
MT4 = assay: as §1; assay type: cell-based; conditions: mt4, 96 h, 96 h; how it was run: as §2
[17] = system: Bovine viral diarrhea virus 1; assay: Antiviral activity against Bovine viral diarrhea virus NADL infected in MDBK cells assessed as inhibition of viral replication administered up to 4 hrs post infection measured after 24 to 36 hrs by plaque reduction assay; assay type: functional, organism-based; conditions: Bovine viral diarrhea virus 1-NADL
How it was run: (§6)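 MDBK monolayers inoculated at room temperature with BVDV NADL, 300 PFU (m.o.i. 0.01 PFU/cell), 60 min adsorption, washed, kept in MEM-E + 1 mM Na pyruvate + 0.5% inactivated FBS at 37 °C. Medium containing 10× compound added for one window (−1–0, 0–2, 2–4 … 12–14 h), then washed out and fresh medium given. CPE scored at 24–36 h; viral titre by plaque assay.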

[18] = system: Bovine viral diarrhea virus 1; assay: Antiviral activity against Bovine viral diarrhea virus NADL infected in MDBK cells assessed as protection from virus-induced cytopathogenicity administered up to 6 hrs post infection measured after 24 to 36 hrs by plaque reduction assay; assay type: functional, organism-based; conditions: Bovine viral diarrhea virus 1-NADL; how it was run: as §6
[19] = system: Bovine viral diarrhea virus 1; assay: Antiviral activity against Bovine viral diarrhea virus NADL infected in MDBK cells assessed as inhibition of post viral entry pre-budding stage of replication administered at 13 hrs post infection measured after 24 to 36 hrs by plaque reduction assay; assay type: functional, organism-based; conditions: Bovine viral diarrhea virus 1-NADL; how it was run: as §6
[20] = Bovine viral diarrhea virus isolates and strains, MDBK

In the case of `CC(=O)Nc1ccc(-c2nc3cc(Cl)c(Cl)cc3[nH]2)cc1`, the EC50 [1, 20] is reported as 1 µM, the selectivity ratio [2] is reported as 58 and the Activity [3] is reported as “inactive”. The CC50 at 96 h [4] was over 100 µM, the Activity [5] was “inactive” and the EC50 (Hepatitis C virus [6]) was 32 µM. For the same compound, the EC50 (Human alphaherpesvirus 1) was over 100 µM, the CC50 [7] was over 100 µM and the EC50 (Yellow fever virus) was over 100 µM. For the same compound, the CC50 [8] was over 100 µM, the selectivity ratio [9] was over 100 and the CC50 ([10]; MDBK cells) was 58 µM. For the same compound, the EC50 (Poliovirus 1) was over 100 µM, the CC50 at 72 h [11] was over 75 µM and the EC50 (Coxsackievirus B2; Enterovirus B, Vero, 72 h) was over 100 µM. The IC50 [12] was 3 µM and the IC50 (Hepatitis C virus [13]) was 5 µM.

With `O=[N+]([O-])c1ccc(-c2nc3cc(Cl)c(Cl)cc3[nH]2)cc1` the EC50 [1, 20] was over 56 µM, the EC50 [14] was over 100 µM and the Activity [3] was “inactive”. The CC50 at 96 h [4] was 17 µM, the Activity [5] was “inactive” and the EC50 (Human alphaherpesvirus 1) was over 100 µM. The CC50 [7] was over 100 µM, the selectivity ratio [15] was at least 1000 and the selectivity ratio [16] was 170. It also gave an EC50 (Yellow fever virus) of over 100 µM, a CC50 [8] of at least 100 µM and a CC50 ([10]; MDBK cells) of 56 µM. The EC50 (Poliovirus 1) was over 100 µM, the EC50 (Coxsackievirus B2; Enterovirus B, Vero, 72 h) was over 100 µM and the EC50 (Vaccinia virus) was 0.1 µM.

For `O=C(CN1CCOCC1)Nc1ccc(-c2nc3cc(Cl)c(Cl)cc3[nH]2)cc1`, the EC50 ([1]; mdbk) was over 100 µM, the Activity [3] was “inactive” and the CC50 (MT4) was over 100 µM. For the same compound, the Activity [5] was “inactive”, the CC50 [7] was over 100 µM and the EC50 (Yellow fever virus) was over 100 µM. For the same compound, the CC50 [8] was over 100 µM, the CC50 ([10]; mdbk) was over 100 µM and the EC50 (Coxsackievirus B2; vero) was over 100 µM.

For `CC(=O)Nc1ccc(-c2nc3cc([N+](=O)[O-])ccc3[nH]2)cc1`, the EC50 [1, 20] was 0.8 µM, the selectivity ratio [2] was over 125 and the Activity [17] was “Active”. The Activity [3] was “inactive”, the CC50 at 96 h [4] was over 100 µM and the Activity [5] was “inactive”. It also gave an EC50 (Hepatitis C virus [6]) of 38 µM, an EC50 (Human alphaherpesvirus 1) of over 100 µM and a CC50 [7] of over 100 µM. The Activity [18] was “Active”, the EC50 (Yellow fever virus) was over 100 µM and the Activity [19] was “Active”. The CC50 [8] was over 100 µM, the selectivity ratio [9] was over 125 and the CC50 ([10]; MDBK cells) was over 100 µM. The EC50 (Poliovirus 1) was over 100 µM, the CC50 at 72 h [11] was over 90 µM and the EC50 (Coxsackievirus B2; Enterovirus B, Vero, 72 h) was over 100 µM. It also gave an IC50 [12] of 12 µM and an IC50 (Hepatitis C virus [13]) of 30 µM.

For `Nc1ccc(-c2nc3cc([N+](=O)[O-])ccc3[nH]2)cc1`, the EC50 [1, 20] was 1.5 µM, the selectivity ratio [2] was 53 and the Activity [3] was “inactive”. The CC50 at 96 h [4] was 100 µM, the Activity [5] was “inactive” and the EC50 (Human alphaherpesvirus 1) was over 100 µM. For the same compound, the CC50 [7] was over 100 µM, the EC50 (Yellow fever virus) was over 100 µM and the CC50 [8] was over 100 µM. The selectivity ratio [9] was 67, the CC50 ([10]; MDBK cells) was 79 µM and the EC50 (Poliovirus 1) was over 100 µM. The EC50 (Coxsackievirus B2; Enterovirus B, Vero, 72 h) was over 100 µM, the IC50 [12] was 18 µM and the IC50 (Hepatitis C virus [13]) was 33 µM.
